Test results published in ChEMBL document CHEMBL3407360, “Proteasome inhibitors with pyrazole scaffolds from structure-based virtual screening” (J Med Chem, 2015).
Activity calls are given as the source filed them. The calls are words filed in the database; no cut-off is given here.

How the values were obtained:
Homo sapiens [1] = species on record: Homo sapiens; assay: Inhibition of human 20S proteasome beta5i chymotrypsin-like activity using Ac-ANW-AMC as substrate preincubated for 30 mins before substrate addition measured over 90 mins by fluorescence assay
Homo sapiens [2] = species on record: Homo sapiens; assay: Inhibition of human 20S proteasome beta1i chymotrypsin-like activity using Ac-PAL-AMC as substrate preincubated for 30 mins before substrate addition measured over 90 mins by fluorescence assay
Summary of the method: (§1)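 Purified human 20S proteasome (CP or IP, 0.5 µg/mL) was preincubated with compound for 30 min at room temperature in 20 mM Tris-HCl, 0.5 mM EDTA, 0.035% SDS. Substrates were Ac-nLPnLD-AMC 100 µM for β1, Ac-PAL-AMC 100 µM for β1i, and Boc-LRR-AMC 200 µM for β2/β2i. AMC release was followed 90 min at room temperature, ex 360/em 460 nm.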

RPMI-8226 [3] = assay: Inhibition of 20S proteasome trypsin-like in human RPMI8226 cell extracts using Boc-LRR-AMC as substrate preincubated at 1 to 10 uM for 30 mins before substrate addition by fluorescence assay; type: cell-free
Summary of the method: (§2)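 Cytosolic extracts of RPMI 8226 cells served as the proteasome source in place of purified enzyme. Extracts were preincubated with compound, and hydrolysis of Suc-LLVY-AMC (CT-L), Z-LLE-AMC (C-L) or Boc-LRR-AMC (T-L) was read by AMC fluorescence at ex 360/em 460 nm.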

RPMI-8226 [4] = assay: Inhibition of 20S proteasome caspase-like in human RPMI8226 cell extracts using Z-LLE-AMC as substrate preincubated at 1 to 10 uM for 30 mins before substrate addition by fluorescence assay; type: cell-free
Summary of the method: as §2

NCI-H358 = assay: Cytotoxicity against human NCI-H358 cells after 72 hrs; type: functional, cell-based; conditions: NCI-H358, 72 h
Summary of the method: (§3)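 Adherent lines, growing in log phase in DMEM or RPMI 1640 with 10% FBS, were plated at 7,000–10,000 cells/well. Compound was added 24 h later at the final concentration. Viability was measured after 72 h by CellTiter Glo luminescence or CellTiter 96 Aqueous One absorbance.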

Homo sapiens [5] = species on record: Homo sapiens; assay: Inhibition of human 20S proteasome beta2i trypsin-like activity using Boc-LRR-AMC as substrate preincubated for 30 mins before substrate addition measured over 90 mins by fluorescence assay
Summary of the method: as §1

[6] = Cytotoxicity against human H23 cells after 72 hrs; type: functional, cell-based; conditions: NCI-H23, 72 h
Summary of the method: as §3

[7] = target: T1, Proteasome Macropain subunit MB1 (Homo sapiens) (UniProt P28074); assay: Inhibition of human 20S proteasome beta5 chymotrypsin-like activity using Ac-WLA-AMC as substrate preincubated for 30 mins before substrate addition measured over 90 mins by fluorescence assay
T1 sequence (whole entry): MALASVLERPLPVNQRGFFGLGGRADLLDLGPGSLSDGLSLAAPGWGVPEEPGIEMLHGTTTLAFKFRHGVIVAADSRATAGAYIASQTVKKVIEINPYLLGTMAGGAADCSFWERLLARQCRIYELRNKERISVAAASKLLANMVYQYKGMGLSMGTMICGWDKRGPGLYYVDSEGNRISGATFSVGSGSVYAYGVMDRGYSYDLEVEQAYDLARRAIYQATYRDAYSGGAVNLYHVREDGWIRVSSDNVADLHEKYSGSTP

RPMI-8226 [8] = assay: Inhibition of 20S proteasome chymotrypsin-like in human RPMI8226 cell extracts using Suc-LLVY-AMC as substrate preincubated at 1 to 10 uM for 30 mins before substrate addition by fluorescence assay; type: cell-free
Summary of the method: as §2

[9] = target: T2, Proteasome component C5 (Homo sapiens) (UniProt P20618); assay: Inhibition of human 20S proteasome beta1 caspase-like activity using Ac-nLPnLD-AMC as substrate preincubated for 30 mins before substrate addition measured over 90 mins by fluorescence assay
T2 sequence (whole entry): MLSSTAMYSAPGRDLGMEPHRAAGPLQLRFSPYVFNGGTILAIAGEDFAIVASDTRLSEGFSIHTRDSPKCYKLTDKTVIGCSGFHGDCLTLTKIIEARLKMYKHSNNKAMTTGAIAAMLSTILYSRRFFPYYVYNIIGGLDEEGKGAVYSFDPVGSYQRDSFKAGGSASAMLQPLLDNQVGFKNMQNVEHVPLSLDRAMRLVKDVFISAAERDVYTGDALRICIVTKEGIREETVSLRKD
Summary of the method: as §1

[10] = target: Proteasome Macropain subunit (Homo sapiens) (UniProt P49721); assay: Inhibition of human 20S proteasome beta2 trypsin-like activity using Boc-LRR-AMC as substrate preincubated for 30 mins before substrate addition measured over 90 mins by fluorescence assay
Summary of the method: as §1

BXPC-3 [11] = assay: Cytotoxicity against bortezomib-resistant human BxPC3 cells after 72 hrs; type: functional, cell-based
Summary of the method: (§4)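 Resistant BxPC-3 sublines were derived by about 6 months of stepwise increasing drug exposure. […] Compound was added 24 h after plating. Viability was read after 72 h by CellTiter Glo luminescence or CellTiter 96 Aqueous One.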

Liver = assay: Metabolic stability in Balb/c mouse liver microsomes; type: ADME
Summary of the method: (§5)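 Compound at 1 µM was incubated with 0.5 mg/ml microsomal protein, either pooled Balb/c mouse or pooled human. The buffer was 100 mM Tris-HCl pH 7.4 with an NADPH-generating system (isocitrate, isocitrate dehydrogenase, MgCl2, NADP+). After 5 min preincubation at 37°C, reactions ran 0, 5, 10 or 20 min and were quenched with cold acetonitrile containing phenytoin internal standard. Parent remaining was measured by LC-MS/MS.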

RPMI-8226 [12] = assay: Reversible inhibition of 20S proteasome in human RPMI8226 cell extracts assessed as dissociation half life compound preincubated for 30 mins followed by 25-fold dilution by jump dilution assay; type: cell-based
Summary of the method: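 RPMI 8226 lysate (30 µg protein) was incubated with 10 µM compound for 30 min at room temperature in 20S assay buffer. Baseline Suc-LLVY-AMC hydrolysis was recorded in a cuvette, then the mixture was rapidly diluted 25-fold in assay buffer and recovery of activity was monitored.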

Liver microsome = assay: Metabolic stability in human liver microsomes; type: ADME
Summary of the method: as §5

BXPC-3 [13] = assay: Cytotoxicity against carfilzomib-resistant human BxPC3 cells after 72 hrs; type: functional, cell-based
Summary of the method: as §4

Mus musculus = assay: Toxicity in human LNCAP cells xenografted nude mouse assessed as body weight loss at 5 mg/kg, ip twice a week for 4 weeks; type: organism-based; parameters: dose 5 mg/kg, route intraperitoneal; conditions: in vivo, 672 h
Summary of the method: (§6)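 Male athymic BALB/c nude mice, six weeks old, implanted subcutaneously with LNCaP cells (2 x 10^6 cells/50 µL). At ~100 mm3 tumors, n=5/group received 5 mg/kg ip twice weekly for four weeks in 8% DMSO in HP-β-cyclodextrin and citrate. Tumor volume ((width)2 x length/2) and body weight were measured every 4 days. Tumors were excised and weighed at Day 30.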

LNCaP [14] = assay: Antitumor activity against human LNCAP cells xenografted in nude mouse assessed as tumor growth inhibition at 5 mg/kg, ip twice a week for 4 weeks; type: functional, organism-based; parameters: dose 5 mg/kg
Summary of the method: as §6

RPMI8266 = assay: Cytotoxicity against human […] cells after 72 hrs; type: functional, cell-based
Summary of the method: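 Suspension RPMI 8226 cells were collected by centrifugation and plated at 10,000 cells/well in medium with 10% FBS. Compound was added 24 h later. Viability was read after 72 h by CellTiter Glo or CellTiter 96 Aqueous One.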

BXPC-3 [15] = assay: Cytotoxicity against human BxPC3 cells after 72 hrs; type: functional, cell-based
Summary of the method: as §3

LNCaP [16] = assay: Cytotoxicity against human LNCAP cells after 72 hrs; type: functional, cell-based
Summary of the method: as §3

Homo sapiens [17] = species on record: Homo sapiens; assay: Inhibition of human 20S proteasome chymotrypsin-like activity preincubated at 10 uM for 30 mins before substrate addition measured over 90 mins by fluorescence assay

Proteasome Macropain subunit (Homo sapiens), sequence (P49721 whole entry): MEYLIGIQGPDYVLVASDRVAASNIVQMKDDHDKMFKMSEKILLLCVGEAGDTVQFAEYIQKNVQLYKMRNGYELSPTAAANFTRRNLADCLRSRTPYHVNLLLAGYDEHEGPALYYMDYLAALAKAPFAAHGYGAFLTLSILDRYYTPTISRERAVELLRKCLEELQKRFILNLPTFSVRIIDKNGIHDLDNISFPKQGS

With `Cc1ccc(OS(=O)(=O)c2cccc(C(F)(F)F)c2)c(-c2cc(-c3ccccc3)n(CCN[C@@H]3CCNC3)n2)c1` the inhibition (Homo sapiens [1]) was “Active”, the inhibition (Homo sapiens [2]) was “Active” and the inhibition (RPMI-8226 [3]) was “inactive”. The inhibition (RPMI-8226 [4]) was “Active”, the IC50 (NCI-H358) was 7 µM and the inhibition (Homo sapiens [5]) was “inactive”. For the same molecule, the IC50 [6] was 7 µM, the inhibition [7] was “Active” and the inhibition (RPMI-8226 [8]) was “Active”. For the same molecule, the inhibition [9] was “Active” and the inhibition [10] was “inactive”.

For `Cc1ccc(OS(=O)(=O)c2cccc(C(F)(F)F)c2)c(-c2cc(-c3ccccc3)n(CC(=O)N[C@@H]3CCNC3)n2)c1`, the Activity (BXPC-3 [11]) was “Active”, the Stability (Liver) was “Stable” and the T1/2 (RPMI-8226 [12]) was 3.2 min. For the same molecule, the inhibition (RPMI-8226 [3]) was “inactive”, the Stability (Liver microsome) was “Stable” and the Activity (BXPC-3 [13]) was “Active”. The inhibition (RPMI-8226 [4]) was “Active”, the Activity (Mus musculus) was “Non-toxic” and the TGI (LNCaP [14]) was “Active”. For the same molecule, the Activity (RPMI8266) was “Active”, the inhibition (RPMI-8226 [8]) was “Active” and the Activity (BXPC-3 [15]) was “Active”. The Activity (LNCaP [16]) was “Active” and the inhibition (Homo sapiens [17]) was “Active”.
